Screening results from PubChem BioAssay.
In the library only some 4.4% were active in any assay of this set; here they are far more common.
HIF activator: HIF pathway transcriptional activation. U2OS HRE-luciferase reporter, luminescence; normalized: DMSO 0%, desferrioxamine 100%. activation, % at 7.5 µM (by protocol). hit rate 0.32% among 300,000. AID 1910;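 active means mean activation of at least 10% of the iron chelator positive control signal, with at least half of replicates also reaching 10%; inconclusive means mean and replicate majority disagree about reaching 10%; inactive means mean and most replicates under 10%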
T cruzi repl: blocks replication of Trypanosoma cruzi; T. cruzi beta-gal in NIH3T3, luminescence, 90 h; inhibition, % (test concentration not listed); hit rate 1.4% among 300,000; AID 1885;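 active means mean inhibition across valid replicates above about 55%, limit read from the data; inconclusive means mean below that limit but half or more replicates reach it; inactive means mean below it, under half of replicates reach it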;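 further: signal also drops with host cell toxicity which is not excluded here; 0% = plate median of DMSO wells and 100% = zero luminescence signal; higher percent means less beta-gal luminescence so fewer parasites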
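System: Mouse NIH/3T3 fibroblasts infected with β-gal-expressing T. cruzi Tulahuen C4 | Quantity: NIH/3T3 cells, 5,000 per well | Reagent: 5000 reporter trypomastigotes per well | Dosing: Compound pinned at 50 nL/well, DMSO | Schedule: 3 h host attachment, then at least 90 h co-culture | Detection: GalScreen luminescence, 60 min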
HSF1 inh: HSF1 inhibition | hit rate 0.77% among 300,000 | NIH3T3-HGL HSE-luciferase, MG132-induced, luminescence 8 h; active compounds read low | activity change, negative = inhibition, % at 7.5 µM (by protocol);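 active means more than half of replicate wells show activity change below -50%, luminescence cut by over half; inconclusive means some wells, but at most half, below -50%; inactive means no replicate well below -50%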;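 further: luciferase reports HSF-1 transcriptional activity via heat shock element; 0% = median of DMSO wells and -100% = zero luminescence signal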
HSF1 activator: increases HSF-1 driven luciferase reporter signal; hit rate 1.7% among 300,000; activation, % at 9 µM; NIH3T3-HGL HSF-1 luciferase reporter, MG132, 8 h; 100% = twice DMSO control signal;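 active means mean replicate activation of at least 50% with a set share of replicates each reaching 50%; inconclusive means only one of those two conditions met; inactive means mean below 50% and too few replicates reaching it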;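 further: 0% = median of the neutral control wells and 100% = twice that signal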
Calb FLC: C. albicans growth modulation with fluconazole; growth inhibition, % (test concentration not listed); hit rate 0.57% among 300,000; C. albicans CaCi-2 (fluconazole-resistant clinical isolate) + fluconazole, Alamar Blue growth, 48 h;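 active means growth inhibition above about 58% in most replicates, limit read from the data, passing the limit was not always enough; inconclusive means exactly half the replicates above a set limit; inactive means most replicates below a set limit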;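 further: all wells also contain fluconazole at 8 µg/ml as a sub-toxic cotreatment; 0% = median of DMSO wells and 100% = median of geldanamycin control wells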
* marks the source's active call; other numbers are inactive results; ? = inconclusive; / = no result shown.

SMILES | HIF activator | T cruzi repl | HSF1 inh | HSF1 activator | Calb FLC
S=C1NCCNC(=S)NCCOCCOCCOCCN1 | 0 | 3 | -5 | 5 | -15
CC(=O)Nc1ccc(S(=O)(=O)Nc2ccc(S(=O)(=O)Nc3nccs3)cc2)cc1 | 23* | -10 | -1 | -3 | 9
CC(NC(=O)c1cnccn1)c1ccc(S(N)(=O)=O)cc1 (stereo not given) | 0 | 8 | 0 | -11 | -10
COc1ccccc1-c1cc(-c2ccc(C)cc2)nc(SCc2nnc(-c3ccccc3)o2)c1C#N | -1 | 42 | -7 | -5 | 2
c1ccc(-c2nc(-c3ccccn3)no2)cc1 | 1 | -14 | 11 | 11 | -6
O=C(COC(=O)/C=C/c1ccc(Br)o1)NCCCN1CCCC1=O | 1 | -2 | 48 | 65* | 16
O=[N+]([O-])c1cc(CN(CCO)CCO)ccc1O | / | 5 | / | / | 5
COc1ccccc1CNC(=O)c1csc(Cc2ccc(Cl)cc2)n1 | 0 | 13 | 62 | 100* | 15
O=C(Nc1ccc(NC(=S)NC(=O)c2ccccc2Cl)cc1)c1cccc(Cl)c1 | 2 | 45 | 41 | 56* | ?
CC1(C)CC(=O)C2=C(C1)N1C(=C(C#N)C2c2ccc(Cl)cc2)N=C(N)c2ccccc21 (stereo not given) | 0 | 44 | 54 | 76* | 64
CC(=O)c1sc(NC(=O)CCS(=O)(=O)c2ccc(C)cc2)nc1C | 0 | 21 | 8 | 6 | -8
COc1ccc(CN(C(=O)Cc2cccs2)C(C(=O)NC2CCCC2)c2ccncc2)cc1 (stereo not given) | 0 | 66* | -8 | 8 | 10
Cn1c(CCNC(=O)c2ccccc2F)nnc1SCC(=O)Nc1ccccc1F | 0 | -12 | 5 | -4 | 15
C1CN(c2nc3nonc3nc2N2C[C@H]3CC[C@H]2C3)CCS1 | -1 | 5 | -1 | -10 | 44
O=C(O)COc1ccc(/C=C/c2nc3ccc([N+](=O)[O-])cc3s2)cc1 | 0 | 56* | 1 | -3 | 0
Cc1cc(C)c(NC(=O)CS(=O)CC(=O)Nc2ccc(-n3cnnn3)c(C)c2)c(C)c1 (stereo not given) | 0 | -13 | -7 | 2 | 8
Cn1cc(C(=O)N/N=C/c2ccc(Br)c([N+](=O)[O-])c2)c2ccccc21 | 0 | 11 | 23 | 55* | 0
Cc1nnnn1/C(=C\c1ccccc1)C(=O)OCC(=O)NC1CCCCC1 | -1 | -36 | 70 | 78* | -3
CCCOc1ccc(-c2nc(OC)c3ccccc3n2)cc1 | 2 | -8 | 13 | 35 | 21
Cc1cc(C)nc(SCC(N)=O)n1 | 0 | 6 | -5 | 3 | -6
O=C(Nc1nnc(-c2ccccc2)o1)c1cccc(N2C(=O)CCC2=O)c1 | 1 | -19 | -4 | -10 | 100*
Nc1c(-c2ccc(Cl)cc2)nnn1-c1ccccc1 | 1 | -2 | 38 | 58* | -5
O=C1CC(c2cccc([N+](=O)[O-])c2)c2cc3c(cc2N1)CCC3 (stereo not given) | 1 | 15 | -1 | -2 | 1
NC(=O)c1ccccc1N/C=C/C(=O)c1ccc(Cl)cc1Cl | 0 | 5 | 20 | 66* | 11
CCCCNC(=S)N1CCC(Cc2ccccc2)CC1 | -1 | -10 | 9 | 6 | 6
SMILES | HIF activator | T cruzi repl | HSF1 inh | HSF1 activator | Calb FLC
Cc1ccc(-c2cc(C(F)F)nc(NCc3cccs3)n2)cc1 | 0 | 11 | 5 | -6 | -5
O=C(Nc1cccc(NC(=O)c2cccs2)c1)c1ccc([N+](=O)[O-])o1 | 1 | 68* | 60 | 78* | 65
COc1ccc(NC(=O)n2ncc3cc(Cl)ccc32)cc1OC | -14 | -4 | 22 | 53* | 10
CCC1(c2ccc(F)cc2)NC(=O)NC1=O (stereo not given) | 0 | -14 | -1 | -8 | -5
O=[N+]([O-])c1ccc2c(c1)[nH]c(=S)n2-c1ccccc1 | 0 | -15 | -15 | -8 | 85*
c1ccc(Oc2cccc(OCCn3cncn3)c2)cc1 | -1 | -12 | -57* | -69 | 5
